According to article PMC10405366 (Molecular pharmaceutics, 2023):

Experiments:
[1] = tested on: female athymic nude (nu/nu) mice; assay: Tolerability study: hematology; format: in vivo, mouse
How it was run: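 Athymic nude mice (n = 5 per group) received test compound or the Tween80:Captex200:saline vehicle IP every 2 days for 14 days. About 2–4 h after the last dose, mice were killed with CO2 and blood was drawn by cardiac puncture. Complete blood counts and serum chemistry were run by a pathology core. Values are given as means ± SD, n = 3–5.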

MDA-MB-435 = assay: Cell viability assay; format: cell-based, human; details: MDA-MB-435
How it was run: (§1)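 RPMI1640 (OVCAR3, OVCAR4, MDA-MB-435) or DMEM (OVCAR8, MDA-MB-231) was used, with 10% FBS and penicillin/streptomycin. Cells were STR-validated and kept below 20 passages. Cells were plated at 5000 per well overnight, then given test compound at final 0.95–250 nM (nine levels, 0.5% DMSO) for 72 h at 37 °C. Viability was read by CellTiter-Blue absorbance, and IC50 was taken relative to DMSO. Paclitaxel (0.39–100 nM) was the control, with three biological replicates.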

OVCAR8 = assay: 2D foci assay; format: cell-based, human; details: OVCAR8, 50 nM for 8 h, two weeks colony formation, relative to vehicle
How it was run: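 Cells were seeded at 200 per 60 mm dish and left to attach overnight. They were then exposed for 8 h to test compound (50 nM), DMSO vehicle or paclitaxel (10 nM). Medium was replaced and cells grew drug-free for about two weeks (15 days). Colonies were fixed in 4% paraformaldehyde, stained with 0.05% crystal violet, imaged and counted. There were three biological replicates, compared with vehicle by Dunnett's test.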

MDA-MB-231 = assay: Cell viability assay; format: cell-based, human; details: MDA-MB-231
How it was run: as §1

OVCAR3 = assay: Cell viability assay; format: cell-based, human; details: OVCAR3
How it was run: as §1

[2] = Mouse pharmacokinetics, plasma LC-MS/MS; format: in vivo; details: female C57BL/6 mice
[3] = tested on: female athymic nude (nu/nu) mice; assay: 14 day tolerability study, IP every 2 days; format: in vivo, mouse
How it was run: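 Female athymic nude mice (CrTac:NCr-Foxn1nu, 7–8 weeks) were randomized, n = 5 per group. Parent compound was given at 0.1, 0.25, 0.5 or 1.0 mg/kg, or the succinate at molar-equivalent 0.114, 0.285, 0.570 or 1.14 mg/kg. Vehicle was Tween80:Captex200:0.9% saline (8:2:90 v/v). Dosing was IP every 2 days for 14 days. Body weight was recorded every 2 days before dosing, and gross necropsy plus H&E histopathology were done.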

[4] = 0.114 mg/kg IP every 2 days, 14 days
[5] = 0.285 mg/kg IP every 2 days, 14 days
[6] = 1.14 mg/kg IP every 2 days, removed at 8 days
[7] = 0.10 mg/kg IP every 2 days, 14 days
[8] = 0.25 mg/kg IP every 2 days, 14 days
[9] = 1.00 mg/kg IP every 2 days, removed at 8 days

## CN1C(=O)[C@]23SS[C@@]1(C)C(=O)N2[C@H]1Nc2ccccc2[C@@]1([C@@]12c4ccccc4N[C@@H]1N1C(=O)[C@]4(C)SS[C@]1(C(=O)N4C)[C@H]2OC(=O)CCC(=O)O)[C@@H]3O [verticillin A succinate]
[1]; [4]
  MCH: 14.6 ± 0.2 pg
  MCHC: 32.8 ± 0.6 g/dL
  MCV: 44.4 ± 1.2 fL
  MPV: 7.9 ± 0.2 fL
  PCT: 0.754 ± 0.093%
  PDW: 47.5 ± 2.5%
  RBC: 8.95 ± 0.15 M/μL
  RDW: 13.9 ± 0.4%
  Reticulocyte #: 11.3 ± 12.9 K/μL
  WBC #: 6.52 ± 1.73 K/μL
  basophil #: 0.01 ± 0.01 K/μL
  eosinophil #: 0.01 ± 0.01 K/μL
  hematocrit: 39.7 ± 1.4%
  hemoglobin: 13.0 ± 0.2 g/dL
  lymphocyte #: 3.81 ± 1.09 K/μL
  monocyte #: 0.36 ± 0.10 K/μL
  neutrophil #: 2.33 ± 0.63 K/μL
  nucleated RBCs #: 0 ± 0 K/μL
  platelet #: 954 ± 118 K/μL
  reticulocyte: 0.13 ± 0.14%
[1]; [5]
  MCH: 14.7 ± 0.2 pg
  MCHC: 32.9 ± 0.8 g/dL
  MCV: 44.7 ± 0.9 fL
  MPV: 7.7 ± 0.07 fL
  PCT: 0.722 ± 0.072%
  PDW: 48.2 ± 2.2%
  RBC: 9.15 ± 0.22 M/μL
  RDW: 14.1 ± 0.6%
  Reticulocyte #: 6.3 ± 13.7 K/μL
  WBC #: 5.99 ± 1.11 K/μL
  basophil #: 0.01 ± 0.01 K/μL
  eosinophil #: 0.02 ± 0.02 K/μL
  hematocrit: 40.9 ± 1.2%
  hemoglobin: 13.5 ± 1.8 g/dL
  lymphocyte #: 3.12 ± 1.25 K/μL
  monocyte #: 0.20 ± 0.08 K/μL
  neutrophil #: 2.64 ± 0.54 K/μL
  nucleated RBCs #: 0 ± 0 K/μL
  platelet #: 938 ± 98 K/μL
  reticulocyte: 0.07 ± 0.15%
[1]; [6]
  MCH: 15.3 ± 0.4 pg
  MCHC: 32.5 ± 1.1 g/dL
  MCV: 47.2 ± 1.6 fL
  MPV: 7.4 ± 0.1 fL
  PCT: 0.701 ± 0.202%
  PDW: 51.5 ± 1.4%
  RBC: 9.49 ± 0.49 M/μL
  RDW: 15.1 ± 0.2%
  Reticulocyte #: 0 ± 0 K/μL
  WBC #: 6.80 ± 1.14 K/μL
  basophil #: 0.07 ± 0.10 K/μL
  eosinophil #: 0.10 ± 0.16 K/μL
  hematocrit: 44.7 ± 2.7%
  hemoglobin: 14.5 ± 0.42 g/dL
  lymphocyte #: 2.19 ± 0.61 K/μL
  monocyte #: 0.18 ± 0.04 K/μL
  neutrophil #: 4.26 ± 0.56 K/μL
  nucleated RBCs #: 0 ± 0 K/μL
  platelet #: 947 ± 271 K/μL
  reticulocyte: 0 ± 0%
MDA-MB-435
  cytotoxic activity: pronounced cytotoxic activities
OVCAR8
  foci formation: completely abrogated foci formation
MDA-MB-231
  cytotoxic activity: pronounced cytotoxic activities
OVCAR3
  cytotoxic activity: pronounced cytotoxic activities
[2]; IV 0.285 mg/kg, initial PK time points
  plasma concentration: < 3 nM
[3]; 0.570 mg/kg IP every 2 days
  early removal of mice: 13 day of treatment
[3]; 1.14 mg/kg IP every 2 days
  early removal of mice: 8 days of treatment
[3]; two higher dose levels, 0.570 and 1.14 mg/kg IP every 2 days
  tolerability: poorly tolerated
[3]; two lower dose levels, 0.114 and 0.285 mg/kg IP every 2 days, 14 days
  tolerability: well tolerated

## CN1C(=O)[C@]23SS[C@@]1(C)C(=O)N2[C@H]1Nc2ccccc2[C@@]1([C@@]12c4ccccc4N[C@@H]1N1C(=O)[C@@]4(C)SS[C@]1(C(=O)N4C)[C@H]2O)[C@@H]3O [verticillin A]
[1]; [7]
  MCH: 14.6 ± 0.2 pg
  MCHC: 32.7 ± 0.7 g/dL
  MCV: 44.6 ± 0.2 fL
  MPV: 7.9 ± 0.1 fL
  PCT: 0.701 ± 0.065%
  PDW: 47.4 ± 1.9%
  RBC: 9.89 ± 0.33 M/μL
  RDW: 13.8 ± 0.5%
  Reticulocyte #: 0 ± 0 K/μL
  WBC #: 6.01 ± 1.29 K/μL
  basophil #: 0.02 ± 0.01 K/μL
  eosinophil #: 0.02 ± 0.02 K/μL
  hematocrit: 44.1 ± 1.4%
  hemoglobin: 14.4 ± 0.3 g/dL
  lymphocyte #: 3.94 ± 1.16 K/μL
  monocyte #: 0.37 ± 0.09 K/μL
  neutrophil #: 1.65 ± 0.15 K/μL
  nucleated RBCs #: 0 ± 0 K/μL
  platelet #: 892 ± 74 K/μL
  reticulocyte: 0 ± 0%
[1]; [8]
  MCH: 15.2 ± 0.4 pg
  MCHC: 32.6 ± 1.2 g/dL
  MCV: 46.8 ± 1.0 fL
  MPV: 7.6 ± 1.1 fL
  PCT: 0.735 ± 0.147%
  PDW: 48.7 ± 0.8%
  RBC: 9.28 ± 0.81 M/μL
  RDW: 14.2 ± 0.4%
  Reticulocyte #: 8.6 ± 8.3 K/μL
  WBC #: 4.22 ± 1.68 K/μL
  basophil #: 0.01 ± 0.01 K/μL
  eosinophil #: 0.02 ± 0.01 K/μL
  hematocrit: 43.5 ± 4.0%
  hemoglobin: 14.2 ± 1.3 g/dL
  lymphocyte #: 1.72 ± 0.76 K/μL
  monocyte #: 0.18 ± 0.06 K/μL
  neutrophil #: 2.30 ± 0.98 K/μL
  nucleated RBCs #: 0 ± 0 K/μL
  platelet #: 964 ± 203 K/μL
  reticulocyte: 0.10 ± 0.09%
[1]; [9]
  MCH: 15.4 ± 0.3 pg
  MCHC: 33.7 ± 0.7 g/dL
  MCV: 45.5 ± 0.6 fL
  MPV: 7.7 ± 0.2 fL
  PCT: 0.815 ± 0.096%
  PDW: 47.3 ± 1.7%
  RBC: 9.79 ± 0.75 M/μL
  RDW: 16.2 ± 0.9%
  Reticulocyte #: 0 ± 0 K/μL
  WBC #: 5.97 ± 1.67 K/μL
  basophil #: 0.01 ± 0.01 K/μL
  eosinophil #: 0.03 ± 0.01 K/μL
  hematocrit: 44.6 ± 3.4%
  hemoglobin: 15.0 ± 1.0 g/dL
  lymphocyte #: 1.63 ± 1.19 K/μL
  monocyte #: 0.21 ± 0.29 K/μL
  neutrophil #: 4.09 ± 1.30 K/μL
  nucleated RBCs #: 0 ± 0 K/μL
  platelet #: 1057 ± 146 K/μL
  reticulocyte: 0 ± 0%
MDA-MB-435
  cytotoxic activity: pronounced cytotoxic activities
OVCAR8
  foci formation: completely abrogated foci formation
MDA-MB-231
  cytotoxic activity: pronounced cytotoxic activities
OVCAR3
  cytotoxic activity: pronounced cytotoxic activities
[2]; IP 0.25 mg/kg, most results just above the lower limit
  plasma concentration: 1 to 1000 nM
[2]; IV 0.25 mg/kg, most results just above the lower limit
  plasma concentration: 1 to 1000 nM
[2]; oral gavage 2.5 mg/kg, linear range 1–1000 nM
  plasma concentration: BLOQ
[3]; 0.5 mg/kg IP every 2 days
  early removal of mice: 13 day of treatment
[3]; 1.0 mg/kg IP every 2 days
  early removal of mice: 8 days of treatment
[3]; IP every 2 days, 14 days, female athymic nude mice
  maximal tolerated IP dose: 0.25 mg/kg
[3]; two higher dose levels, 0.5 and 1.0 mg/kg IP every 2 days
  tolerability: poorly tolerated
[3]; two lower dose levels, 0.100 and 0.250 mg/kg IP every 2 days, 14 days
  tolerability: well tolerated
